Activity calls are given as the source filed them. The calls are words filed in the database; no cut-off is given here.
How the values were obtained:
[1] = molecular target: Cellular tumor antigen p53 (Homo sapiens) (UniProt P04637); assay: Induction of p53 activation in human HCT116 cells assessed as upregulation of p21 expression at 0.1 to 5 uM after 12 hrs by western blot analysis; assay type: cell-based; conditions: HCT-116
How it was run: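 HCT116 cells exposed 12 h to compound or vehicle, then lysed on ice in PBS with 1% NP-40, 0.5% deoxycholate, 0.1% SDS and protease inhibitors. Up to 50 µg protein run on SDS-PAGE and immunoblotted for phospho-p53 (Ser15), p53 and p21. Bands quantified by densitometry against β-actin; mean ± SD of three experiments.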

Mus musculus [2] = assay: Acute toxicity in ICR mouse assessed as death at 240 mg/kg, ip measured for 14 days; assay type: organism-based; conditions: in vivo, 336 h
How it was run: (§1)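 Female ICR mice, single intraperitoneal injection at 585.9, 468.8, […], 300 or 240 mg/kg, or vehicle control, n = 10 per group. Deaths counted at 1 h, 4 h, daily on days 1-4 and over days 5-14. Eating, drinking, body weight and activity observed for 14 days, with survival (%) taken on day 14. LD50 calculated from mortality.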

[3] = Antitumor activity against human HCT116 cells xenografted in BALB/c mouse assessed as tumor growth inhibition at 90 mg/kg, po measured twice per week over 22 days; assay type: functional; conditions: HCT-116, po, 528 h, read-out: TGI
Mus musculus [4] = assay: Toxicity in BALB/c mouse xenografted with human HCT116 cells assessed as body weight change at 90 mg/kg, ip measured twice per week over 22 days; assay type: organism-based, HCT-116; conditions: in vivo, 528 h
Mus musculus [5] = assay: Acute toxicity in ICR mouse assessed as death at 240 to 585.9 mg/kg, ip measured after 1 hr; assay type: organism-based; conditions: in vivo; how it was run: as §1
Mus musculus [6] = assay: Acute toxicity in ICR mouse assessed as death at 240 to 300 mg/kg, ip measured after 5 to 14 days; assay type: organism-based; conditions: in vivo; how it was run: as §1
HCT-116 [7] = assay: Potency index, ratio of SAHA IC50 to compound IC50 for human HCT116 cells; assay type: functional
How it was run: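 HCT116 cells seeded at 10^4 cells/ml and adhered overnight, then treated 48 h over a concentration series with 0.1% DMSO as control. MTT readout; IC50 derived from inhibition % = (1 − OD treated/OD control) × 100, three independent measurements. Index = SAHA IC50 ÷ compound IC50.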

HCT-116 [8] = assay: Antiproliferative activity against human HCT116 cells assessed as cell death at 5 uM after 48 hrs by MTT assay; assay type: functional, cell-based
How it was run: (§2)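 HCT116 and rat IEC-18 cells incubated 48 h over a 0–5 µM range. Viability measured by MTT and expressed as % of control. GI50 taken from the inhibition curves; three independent experiments.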

[9] = Cytotoxicity against rat IEC-18 cells assessed as survival at 5 uM after 48 hrs by MTT assay; assay type: cell-based; conditions: iec-18, 48 h; how it was run: as §2
HCT-116 [10] = assay: Induction of PARP cleavage in human HCT116 cells at 1 to 5 uM after 48 hrs by western blot analysis; assay type: functional, cell-based
How it was run: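 HCT116 cells treated 48 h with or without compound. Western blots probed for Bax, Bcl-2, cleaved caspase-3 and PARP. Band intensities relative to β-actin by densitometry; means ± SD from three separate experiments.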

Histone deacetylase 1 = Histone deacetylase 1 (Homo sapiens, UniProt Q13547); assay: Inhibition of recombinant human HDAC1 using Boc-Lys (Ac)-AMC as substrate after 60 mins by fluorometric analysis
Chain of Histone deacetylase 1 (Q13547 whole entry): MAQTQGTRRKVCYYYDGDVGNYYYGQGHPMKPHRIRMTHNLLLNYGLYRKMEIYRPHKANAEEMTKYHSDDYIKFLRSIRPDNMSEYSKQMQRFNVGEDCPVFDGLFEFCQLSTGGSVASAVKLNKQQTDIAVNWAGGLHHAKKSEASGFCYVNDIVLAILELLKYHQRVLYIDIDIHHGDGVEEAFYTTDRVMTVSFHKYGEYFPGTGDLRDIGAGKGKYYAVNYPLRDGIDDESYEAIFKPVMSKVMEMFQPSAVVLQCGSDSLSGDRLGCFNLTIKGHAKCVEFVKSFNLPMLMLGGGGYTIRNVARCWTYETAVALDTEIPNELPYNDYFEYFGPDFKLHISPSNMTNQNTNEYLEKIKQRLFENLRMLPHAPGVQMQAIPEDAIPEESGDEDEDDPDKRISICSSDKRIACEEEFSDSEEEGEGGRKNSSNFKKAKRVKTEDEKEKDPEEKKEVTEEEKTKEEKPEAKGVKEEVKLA

Chain of Cellular tumor antigen p53 (Homo sapiens) (P04637 whole entry, looked up): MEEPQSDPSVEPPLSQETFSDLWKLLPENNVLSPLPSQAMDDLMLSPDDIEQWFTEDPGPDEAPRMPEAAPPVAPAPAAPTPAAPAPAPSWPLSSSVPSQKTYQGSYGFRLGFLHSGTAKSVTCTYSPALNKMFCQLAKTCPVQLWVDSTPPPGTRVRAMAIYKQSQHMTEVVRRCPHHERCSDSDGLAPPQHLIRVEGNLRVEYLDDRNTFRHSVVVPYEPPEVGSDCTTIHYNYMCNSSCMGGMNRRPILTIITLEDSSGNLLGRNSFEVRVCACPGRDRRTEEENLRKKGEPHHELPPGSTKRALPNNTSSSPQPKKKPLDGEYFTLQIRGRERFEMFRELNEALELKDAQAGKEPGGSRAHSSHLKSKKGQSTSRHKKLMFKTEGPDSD

COc1ccc(-c2nc(NC(=O)NCCCC(=O)NO)cc3c2[nH]c2ccccc23)cc1
Activity [1]: Active | Activity (Mus musculus [2]): Non-toxic | inhibition in vivo at 90 mg/kg [3]: 61.6% | Activity (Mus musculus [4]): Non-toxic | Activity (Mus musculus [5]): Non-toxic | Activity (Mus musculus [6]): Non-toxic | Ratio IC50 (HCT-116 [7]): 7 | Activity (HCT-116 [8]): Active | Activity [9]: Non-toxic | Activity (HCT-116 [10]): Active | IC50 (Histone deacetylase 1): 26 nM

From ChEMBL document CHEMBL3745678, “Novel β-Carboline/Hydroxamic Acid Hybrids Targeting Both Histone Deacetylase and DNA Display High Anticancer Activity via Regulation of the p53 Signaling Pathway” (J Med Chem, 2015)
